# Assay results: ChEMBL document CHEMBL1142740, “Pyrroloquinolone PDE5 inhibitors with improved pharmaceutical profiles for clinical studies on erectile dysfunction” (J Med Chem, 2005)
# Assays:
# RFL-6 [1] = assay: Ratio of inhibitory constant against phosphodiesterase 2 and phosphodiesterase 5 in rat fetal lung fibroblast (RFL-6) cells; type: cell-based
# RFL-6 [2] = assay: Ratio of inhibitory constant against phosphodiesterase 4 and phosphodiesterase 5 in rat fetal lung fibroblast (RFL-6) cells; type: cell-based
# RFL-6 [3] = assay: Ratio of inhibitory constant against phosphodiesterase 3 and phosphodiesterase 5 in rat fetal lung fibroblast (RFL-6) cells; type: cell-based
# RFL-6 [4] = assay: Ratio of inhibitory constant against cone phosphodiesterase 6 and phosphodiesterase 5 in rat fetal lung fibroblast (RFL-6) cells; type: cell-based
# RFL-6 [5] = assay: Ratio of inhibitory constant against phosphodiesterase 1 and phosphodiesterase 5 in rat fetal lung fibroblast (RFL-6) cells; type: cell-based
# [6] = target: T1, cGMP-specific 3',5'-cyclic phosphodiesterase (Rattus norvegicus, UniProt O54735); assay: Inhibition of phosphodiesterase 5 in rat fetal lung fibroblast (RFL-6) cells; type: cell-based
# RFL-6 [7] = assay: Ratio of inhibitory constant against rod phosphodiesterase 6 and phosphodiesterase 5 in rat fetal lung fibroblast (RFL-6) cells; type: cell-based
# [8] = target: cGMP-specific 3',5'-cyclic phosphodiesterase (Rattus norvegicus) (UniProt O54735); assay: pKa value for phosphodiesterase 5 in rat fetal lung fibroblast (RFL-6) cells; type: functional, cell-based
# [9] = (§1) Oral bioavailability in rat; type: ADME, organism-based; settings: in vivo
# In short: (§2)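 Male Sprague-Dawley rats, male beagle dogs and male rhesus monkeys, three per group. The oral arm received 30 mg/kg in 0.5% methylcellulose; the iv arm received 3.0 mg/kg in 20% HPBCD. Blood was drawn at 0, 0.5, 1, 2, 4, 6 and 24 h, and plasma drug was quantified by LC/MS. Bioavailability is reported as value and standard deviation.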
# [10] = target: T1, cGMP-specific 3',5'-cyclic phosphodiesterase; assay: Inhibitory concentration against phosphodiesterase 5 in rat fetal lung fibroblast (RFL-6) cells; type: cell-based
# Canis familiaris = assay: Effect on intracavernosal pressure after i.v. administration in electrically stimulated dogs; type: functional; settings: Canis lupus familiaris, iv
# [11] = Oral bioavailability in monkey was determined; type: ADME, organism-based; settings: cercopithecidae, in vivo; in short: as §2
# [12] = Oral bioavailability in dog; type: ADME, organism-based, Canis lupus familiaris; settings: in vivo; in short: as §2
# [13] = target: cGMP-specific 3',5'-cyclic phosphodiesterase (Rattus norvegicus) (UniProt O54735); settings: RFL-6
# [14] = as §1; type: ADME, organism-based; settings: in vivo; in short: as §2; remark: listed apart in the source
# RFL-6 [15] = assay: Ratio of binding affinity towards phosphodiesterase 4 and phosphodiesterase 5 in rat fetal lung fibroblast (RFL-6) cells; type: cell-based
Structure (SMILES),Ki [6],pKa [8],bioavailability [9],IC50 [10],bioavailability [11],bioavailability [12],Pka [13],pka [8],bioavailability [14],Selectivity (RFL-6 [1]),Selectivity (RFL-6 [2]),Selectivity (RFL-6 [3]),Selectivity (RFL-6 [4]),Selectivity (RFL-6 [5]),Selectivity (RFL-6 [7]),ED50 (Canis familiaris),Selectivity (RFL-6 [15])
Cc1ncc(-c2cnc(N3Cc4c(nc5ccccc5c4O)C3c3ccc4c(c3)CCO4)nc2)n1Cc1ccccc1 (stereo unspecified),0.24 nM,–,–,–,–,–,–,–,–,> 15000,> 2500,> 15000,359,> 15000,366,–,–
Oc1c2c(nc3ccccc13)C(c1ccc3c(c1)CCO3)N(c1ncc(-c3cccnc3)cn1)C2 (stereo unspecified),0.36 nM,–,–,–,–,–,–,–,–,> 15000,> 2500,> 15000,66.5,> 15000,127,–,–
COc1ccc(-c2cnc(N3Cc4c(nc5ccccc5c4O)C3c3ccc4c(c3)CCO4)nc2)cc1 (stereo unspecified),0.52 nM,–,–,–,–,–,–,–,–,–,–,–,–,–,–,–,–
Oc1c2c(nc3ccccc13)C(c1ccc3c(c1)CCO3)N(c1ncc(Br)cn1)C2 (stereo unspecified),–,–,–,1.9 nM,–,–,–,–,–,> 15000,> 2500,> 15000,39.2,> 15000,35.7,–,–
Oc1c2c(nc3ccccc13)C(c1ccc3c(c1)OCO3)N(c1ccc(-n3ccnc3)cc1)C2 (stereo unspecified),–,–,–,1.75 nM,–,–,–,–,–,> 4870,> 2500,> 10300,13.2,> 15000,20.1,–,–
Oc1c2c(nc3ccccc13)C(c1ccc3c(c1)CCO3)N(c1ccc(-n3ccnc3)cc1)C2 (stereo unspecified),0.51 nM,–,–,–,–,–,–,–,–,> 15000,> 2500,> 15000,1840,> 15000,499,–,–
CCCc1nn(C)c2c(=O)[nH]c(-c3cc(S(=O)(=O)N4CCN(C)CC4)ccc3OCC)nc12,–,–,–,–,–,–,–,–,–,–,–,–,–,–,–,5.1 µg/kg,–
CN1CC(=O)N2[C@H](c3ccc4c(c3)OCO4)c3[nH]c4ccccc4c3C[C@@H]2C1=O,5 nM,–,–,–,–,–,–,–,–,> 2000,> 2000,> 2000,1000,> 2000,–,–,–
Oc1c2c(nc3ccccc13)C(c1ccc3c(c1)CCO3)N(c1ccc(-c3cncn3Cc3ccccc3)cn1)C2 (stereo unspecified),0.17 nM,–,–,–,–,–,–,–,–,> 15000,> 2500,4560,68.9,> 15000,57.6,–,–
Oc1c2c(nc3ccccc13)C(c1ccc3c(c1)OCO3)N(c1ncc(-c3cccnc3)cn1)C2 (stereo unspecified),0.29 nM,–,–,–,–,–,–,–,–,> 15000,> 2500,> 15000,7.6,> 15000,9.3,–,–
Cc1ncc(-c2cnc(N3Cc4c(nc5ccccc5c4O)C3c3ccc4c(c3)CCO4)nc2)n1C (stereo unspecified),0.24 nM,–,0%,–,–,–,–,–,–,> 15000,> 2500,> 15000,219,> 15000,237,–,–
Oc1c2c(nc3ccccc13)C(c1ccc3c(c1)CCO3)N(c1ncc(-c3ccncc3)cn1)C2 (stereo unspecified),0.22 nM,–,–,–,–,–,–,–,–,> 15000,> 2500,> 15000,12.1,> 15000,10.5,–,–
O=c1c2c([nH]c3ccccc13)C(c1ccc3c(c1)CCO3)N(c1ccccn1)C2 (stereo unspecified),0.65 nM,–,38%,–,–,–,–,–,38%,–,–,–,–,–,–,–,–
Cn1cncc1-c1ccc(N2Cc3c(nc4ccccc4c3O)C2c2ccc3c(c2)CCO3)nc1 (stereo unspecified),0.33 nM,–,–,–,–,–,–,–,–,> 15000,–,> 15000,10.3,> 15000,2.6,–,> 2500
Oc1c2c(nc3ccccc13)C(c1ccc3occc3c1)N(c1ncc(-c3ccccn3)cn1)C2 (stereo unspecified),0.19 nM,–,–,–,–,–,–,–,–,> 15000,2500,> 15000,22.3,15000,22.6,–,–
CCN(CC)CCOc1ccc(-c2cnc(N3Cc4c(nc5ccccc5c4O)C3c3ccc4c(c3)CCO4)nc2)cc1 (stereo unspecified),0.53 nM,–,–,–,–,–,–,–,–,–,–,–,–,–,–,–,–

# Second part, led by results:
Ki [6],pKa [8],bioavailability [9],IC50 [10],bioavailability [11],bioavailability [12],Pka [13],pka [8],bioavailability [14],Structure (SMILES),Selectivity (RFL-6 [1]),Selectivity (RFL-6 [2]),Selectivity (RFL-6 [3]),Selectivity (RFL-6 [4]),Selectivity (RFL-6 [5]),Selectivity (RFL-6 [7]),ED50 (Canis familiaris),Selectivity (RFL-6 [15])
–,4.4,12%,–,–,–,–,–,–,Oc1c2c(nc3ccccc13)C(c1ccc3c(c1)CCO3)N(c1ncccn1)C2 (stereo unspecified),> 15000,> 2500,> 15000,310,> 15000,755,–,–
0.12 nM,–,–,–,40%,69%,–,–,–,Oc1c2c(nc3ccccc13)[C@@H](c1ccc3c(c1)CCO3)N(c1ccccn1)C2,> 15000,> 2500,> 15000,106,> 15000,173,9.85 µg/kg,–
–,–,31.3%,–,–,–,9.24,–,–,Oc1c2c(nc3ccccc13)C(c1ccc3c(c1)CCO3)N(c1ncc(-c3ccccn3)cn1)C2 (stereo unspecified),> 15000,–,> 15000,–,> 15000,–,–,–
–,–,–,–,–,–,–,5,–,Oc1c2c(nc3ccccc13)C(c1ccc3c(c1)CCO3)N(c1ccccn1)C2 (stereo unspecified),> 15000,> 2500,> 15000,237,> 15000,219,–,–
6.43 nM,–,–,–,–,–,–,–,–,Oc1c2c(nc3ccccc13)C(c1ccc3c(c1)CCO3)N(c1ccc(-c3ccccn3)nc1)C2 (stereo unspecified),> 15000,> 2500,> 15000,–,> 15000,–,–,–
0.019 nM,–,–,–,–,–,–,–,–,Oc1c2c(nc3ccccc13)[C@@H](c1ccc3c(c1)CCO3)N(c1ncc(-c3ccccn3)cn1)C2,> 15000,> 2500,> 15000,67,> 15000,99,8.03 µg/kg,–
0.15 nM,–,39%,–,–,–,–,–,–,Oc1c2c(nc3ccccc13)C(c1ccc3c(c1)CCO3)N(c1ccc(-c3ccccn3)cn1)C2 (stereo unspecified),> 15000,> 2500,> 15000,69.2,> 15000,93,–,–
